What was measured:
[1] = Cytotoxicity against african green monkey Vero cells after 72 hrs by MTT assay; assay type: cell-based; conditions: chlorocebus sabaeus
How it was run: (§1)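 Vero or transformed THP-1 cells incubated with compound (0.3–300 μM) 72 h at 37 °C, 5% CO2; untreated controls. MTT read-out, formazan OD at 580 nm; % cytotoxicity = 100 × (OD control − OD treated)/OD control. CC50/CC90 by sigmoidal regression; triplicates, repeated twice. DMSO stocks 100× concentrated, diluted in medium.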

[2] = test system: Trypanosoma cruzi; assay: Antitrypanosomal activity against Trypanosoma cruzi 320I01 epimastigotes after 72 hrs by haemocytometry; assay type: functional, organism-based; conditions: 320I01, 72 h
How it was run: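 Late-phase T. cruzi epimastigotes cultured in LIT medium with hiFCS at 28 °C; threefold serial dilutions (0.3–100 μM) for 72 h at 28 °C, untreated controls. Parasites counted in a haemocytometer; IC50/IC90 by sigmoidal regression; each concentration in triplicate, two experiments.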

[3] = Selectivity index, CC50 for african green monkey Vero cells to IC50 for Trypanosoma cruzi 320I01 epimastigote; assay type: functional
How it was run: (§2)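 Selectivity index computed as CC50 in Vero cells divided by IC50 against the T. cruzi stage named in the line.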

[4] = test system: Trypanosoma cruzi; assay: Antitrypanosomal activity against Trypanosoma cruzi 320I01 amastigotes infected in african green monkey Vero cells after 5 days by Giemsa staining; assay type: functional, organism-based; conditions: 320I01, Vero, 120 h
How it was run: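 Vero cells (RPMI, 5% hiSBF, 37 °C, 5% CO2) infected 24 h with tissue-derived T. cruzi trypomastigotes at parasite:cell 10:1. Compound dilutions (top 100 μM) applied 5 days at 37 °C, 5% CO2, medium changed once at day 3. Infected cells scored per 300 cells on methanol-fixed Giemsa preparations; IC50/IC90 by sigmoidal regression; triplicates, two experiments.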

[5] = Selectivity index, CC50 for african green monkey Vero cells to IC50 for Trypanosoma cruzi 320I01 amastigotes; assay type: functional; how it was run: as §2
[6] = test system: Leishmania chagasi; assay: Antileishmanial activity against Leishmania chagasi MHOM/BR/74/PP75 promastigotes after 72 hrs by haemocytometry; assay type: functional, organism-based; conditions: MHOM/BR/74/PP75, 72 h
How it was run: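 Late-phase L. chagasi promastigotes, grown at 28 °C in RPMI 1640 with hemin, HEPES and 10% hiSBF, exposed to threefold serial dilutions (0.3–100 μM) for 72 h at 28 °C; untreated controls. Growth inhibition from haemocytometer counts; IC50/IC90 by sigmoidal regression; triplicates, repeated twice.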

[7] = Cytotoxicity against human THP1 cells after 72 hrs by MTT assay; assay type: cell-based; conditions: THP-1 cells; how it was run: as §1
[8] = Selectivity index, CC50 for human THP1 cells to IC50 for Leishmania chagasi MHOM/BR/74/PP75 promastigotes; assay type: functional, THP-1
How it was run: (§3)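 Selectivity index computed as CC50 in THP-1 cells divided by IC50 against the L. chagasi stage named in the line.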

[9] = test system: Leishmania chagasi; assay: Antileishmanial activity against Leishmania chagasi MHOM/BR/74/PP75 amastigotes infected in human THP1 cells after 5 days by Giemsa staining; assay type: functional, organism-based; conditions: MHOM/BR/74/PP75, THP-1, 120 h
How it was run: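 THP-1 cells (RPMI, 5% hiSBF, 37 °C, 5% CO2) transformed, then infected 24 h with late-phase L. chagasi promastigotes at parasite:cell 10:1. Treated with compound dilutions (top 100 μM) 5 days at 37 °C, 5% CO2, medium changed once after 3 days. Infected cells counted per 300 cells on methanol-fixed Giemsa slides; IC50/IC90 by sigmoidal regression; triplicates, repeated twice.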

[10] = Selectivity index, CC50 for human THP1 cells to IC50 for Leishmania chagasi MHOM/BR/74/PP75 amastigotes; assay type: functional, THP-1; how it was run: as §3

Row | SMILES | CC50 at 72 h [1] [µM] | CC90 at 72 h [1] [µM] | IC50 [2] [µM] | IC90 [2] [µM] | Selectivity Index [3] | IC50 [4] [µM] | IC90 [4] [µM] | Selectivity Index [5] | IC50 [6] [µM] | IC90 [6] [µM] | CC50 at 72 h [7] [µM] | CC90 at 72 h [7] [µM] | Selectivity Index [8] | IC50 [9] [µM] | IC90 [9] [µM] | Selectivity Index [10]
1 | O[C@@H]1Cc2ccccc2N[C@H](c2cccc(Cl)c2)C1 (relative stereo) | 295 | > 300 | 19.6 | > 100 | 15.05 | > 100 | > 100 | >3 | 41.2 | 47 | 167 | > 300 | 4.04 | > 100 | > 100 | >1
2 | O[C@@H]1Cc2cc(Br)ccc2N[C@H](c2ccccc2)C1 (relative stereo) | 42.1 | > 300 | 15.7 | 57.4 | 2.68 | 97.8 | 99.4 | 0.43 | 45 | > 100 | 185 | > 300 | 4.1 | 97.7 | > 100 | >1
3 | Clc1cccc(Cl)c1[C@@H]1C[C@@H]2Cc3ccccc3N1O2 (relative stereo) | > 300 | > 300 | > 100 | > 100 | >3 | > 100 | > 100 | >3 | > 100 | > 100 | > 300 | > 300 | >3 | > 100 | > 100 | >3
4 | Fc1cccc(Cl)c1[C@@H]1C[C@@H]2Cc3ccccc3N1O2 (relative stereo) | > 300 | > 300 | 17.7 | > 100 | >17 | > 100 | > 100 | >3 | > 100 | > 100 | > 300 | > 300 | >3 | > 100 | > 100 | >3
5 | O[C@@H]1Cc2cc(Cl)ccc2N[C@H](c2ccccc2)C1 (relative stereo) | 191 | > 300 | 49.6 | > 100 | 3.85 | > 100 | > 100 | >2 | 22.1 | 90.6 | 188 | > 300 | 8.5 | > 100 | > 100 | >1
6 | O[C@@H]1Cc2cc(F)ccc2N[C@H](c2ccccc2)C1 (relative stereo) | > 300 | > 300 | 12.4 | > 100 | >24 | > 100 | > 100 | >3 | > 100 | > 100 | > 300 | > 300 | >3 | > 100 | > 100 | >3
7 | Clc1ccc2c(c1)C[C@H]1C[C@@H](c3c(Cl)cccc3Cl)N2O1 (relative stereo) | 57 | > 295 | > 100 | > 100 | >0.56 | > 98.2 | > 98.2 | >0.58 | 71 | > 100 | > 295 | > 295 | 4.15 | > 98.2 | > 98.2 | >3
8 | Fc1cccc(Cl)c1[C@@H]1C[C@@H]2Cc3cc(Cl)ccc3N1O2 (relative stereo) | > 300 | > 300 | 48.1 | > 100 | >6 | > 100 | > 100 | >3 | > 100 | > 100 | > 300 | > 300 | >3 | > 100 | > 100 | >3
9 | O[C@@H]1Cc2ccccc2N[C@H](c2ccccc2)C1 (relative stereo) | > 300 | > 300 | 31.8 | > 100 | >9 | > 100 | > 100 | >3 | > 100 | > 100 | > 300 | > 300 | >3 | > 100 | > 100 | >3
10 | O[C@@H]1Cc2cc(OC(F)(F)F)ccc2N[C@H](c2ccccc2)C1 (relative stereo) | 124 | 263 | 26.6 | 60.4 | 4.64 | > 100 | > 100 | >1 | 35.5 | 43.2 | 104 | > 300 | 2.92 | > 100 | > 100 | >1
11 | Cc1cccc([C@@H]2C[C@H](O)Cc3ccccc3N2)c1 (relative stereo) | > 300 | > 300 | 15.6 | 54.9 | >19 | 98 | > 100 | >3 | > 100 | > 100 | 176 | > 300 | >1 | > 100 | > 100 | >1
12 | O[C@@H]1Cc2ccccc2N[C@H](c2ccc(Cl)cc2)C1 (relative stereo) | > 300 | > 300 | 65.4 | > 100 | >4 | 41.8 | > 100 | >7 | 67.9 | > 100 | 114 | > 300 | 1.68 | > 100 | > 100 | >1
13 | O[C@@H]1Cc2ccccc2N[C@H](c2ccc(F)cc2)C1 (relative stereo) | > 300 | > 300 | 26.4 | 57.6 | >11 | > 100 | > 100 | >3 | > 100 | > 100 | > 300 | > 300 | >3 | > 100 | > 100 | >3
14 | COc1cccc([C@@H]2C[C@H](O)Cc3ccccc3N2)c1 (relative stereo) | > 300 | > 300 | 30.1 | 70.2 | >10 | > 100 | > 100 | >3 | 97.1 | > 100 | > 300 | > 300 | >3 | > 100 | > 100 | >3

Source: ChEMBL document CHEMBL1177650, “Synthesis, structural elucidation and in vitro antiparasitic activity against Trypanosoma cruzi and Leishmania chagasi parasites of novel tetrahydro-1-benzazepine derivatives” (Bioorg Med Chem, 2010)
